Measurements collected from several papers.
Lines come from different studies, so protocols differ. pIC50: −log10 of the molar value.
Target: Acetylcholinesterase (ache, Electrophorus electricus, UniProt O42275)
Read-out: enzyme activity
Action: inhibitor
Method: Ellman

SMILES | pIC50
CCN(C)C(=O)Oc1ccc(CCC(=O)N2CCN(Cc3ccccc3)CC2)cc1 | 5.11
CC(C)(C)OC(=O)NC1CCCN(C(=O)/C=C/c2cccc(F)c2)C1 (stereo not shown) | 4.42
CCN(C)C(=O)Oc1ccc(CCC(=O)N2CCC(Cc3ccccc3)CC2)cc1 | 5.21
O=C(O)C(/C=C/c1c(Cl)cccc1Cl)=N\Nc1nc(-c2ccc(Cl)cc2)cs1 | 7.04
CC(C)(C)OC(=O)NC1CCCN(C(=O)/C=C/c2ccccc2Br)C1 (stereo not shown) | 4.33
O=[N+]([O-])c1ccc(-c2nnc(-c3ccc(OCc4cn(Cc5ccc(Br)cc5)nn4)cc3)o2)cc1 | < 4.00
CC(C)(C)OC(=O)NC1CCCN(C(=O)/C=C/c2cccc([N+](=O)[O-])c2)C1 (stereo not shown) | 4.45
CCN(C)C(=O)Oc1ccc(CCC(=O)N(CC)CC)cc1OC | 4.71
CC(C)(C)OC(=O)NC1CCCN(C(=O)/C=C/c2ccccc2Cl)C1 (stereo not shown) | 4.70
Fc1ccc(-c2nnc(-c3ccc(OCc4cn(Cc5ccc(Br)cc5)nn4)cc3)o2)cc1 | < 4.00
COc1ccc(OC)c(/C=C/C(=O)N2CCCC(NC(=O)OC(C)(C)C)C2)c1 (stereo not shown) | 4.38
Clc1ccc(Cn2cc(COc3ccc(-c4nnc(-c5ccccc5)o4)cc3)nn2)cc1 | < 4.00
CCN(C)C(=O)Oc1ccc(/C=C/C(=O)NC2CCN(Cc3ccccc3)CC2)cc1 | 5.74
COc1ccccc1/C=C/C(=O)N1CCCC(NC(=O)OC(C)(C)C)C1 (stereo not shown) | < 4.30
CCN(C)C(=O)Oc1ccc(CCC(=O)N2CCN(Cc3ccccc3)CC2)cc1OC | 4.91
Cc1ccc(Cn2cc(COc3ccc(-c4nnc(-c5ccccc5)o4)cc3)nn2)cc1 | < 4.00
O=C(O)C(/C=C/c1ccc(Cl)cc1)=N\Nc1nc(-c2ccccc2)cs1 | 6.07
COc1cc(CCC(=O)N2CCC(Cc3ccccc3)CC2)ccc1OC(=O)N(C)C | 5.07
O=C(O)C(/C=C/c1c(Cl)cccc1Cl)=N\Nc1nc(-c2ccc(Br)cc2)cs1 | 6.18
Fc1ccc(-c2nnc(-c3ccc(OCc4cn(Cc5ccccc5)nn4)cc3)o2)cc1 | < 4.00
CC(C)(C)OC(=O)NC1CCCN(C(=O)/C=C/c2ccc(Cl)cc2)C1 (stereo not shown) | < 4.30
Brc1ccc(Cn2cc(COc3ccc(-c4nnc(-c5ccccc5)o4)cc3)nn2)cc1 | < 4.00
CCN(C)C(=O)Oc1ccc(CCC(=O)N2CCC(CCCc3ccccc3)CC2)cc1OC | 4.82
Cc1ccc(Cn2cc(COc3ccc(-c4nnc(-c5ccc([N+](=O)[O-])cc5)o4)cc3)nn2)cc1 | < 4.00
COc1ccc(/C=C/C(=O)N2CCCC(NC(=O)OC(C)(C)C)C2)cc1 (stereo not shown) | < 4.30
